Experimental data: publication PMC6447837 (Cancer Science, 2019)

Columns and labels:
[1] = system: Bxpc‐3 cells; experiment: Colony formation assay; format: cell-based, human; conditions: 18 days
Summary of the method: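 Cells were seeded at 5000-8000 per well and treated with test compound the next day, from DMSO stocks diluted in medium. Medium with vehicle or compound was replaced every 4 days. Cells were then methanol-fixed and crystal violet-stained. Colonies of more than 50 cells were counted under an inverted microscope and expressed as a percentage of colony numbers. Mean of n = 3, with SD.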

[2] = system: STAT3; experiment: Immunohistochemistry of xenograft tumor tissues; format: in vivo, NOD‐SCID mice; conditions: Aspc‐1 and Bxpc‐3 models; LY‐1816 and dasatinib 40 mg/kg/d p.o., gemcitabine 80 mg/kg/wk; IHC
Summary of the method: (§1)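 Six-week-old female NOD-SCID mice received 5 × 10⁶ to 1 × 10⁷ cells s.c. in the right flank. Treatment began at about 200 mm³. Test compound (40 mg/kg/d) was given once daily by oral gavage in 25% PEG400 plus 5% DMSO in water. Tumors were resected at the end of dosing. Frozen sections were immunostained and imaged by light microscopy.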

[3] = system: AKT; experiment: Western blot, AKT phosphorylation; format: cell-based, human; conditions: Aspc‐1 and Bxpc‐3 cells, 12 hours
Summary of the method: (§2)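 Aspc-1 and Bxpc-3 cells were grown overnight in complete medium and treated with test compound for 12 h. Cells were lysed in RIPA buffer and protein was quantified. Lysates were run on SDS-PAGE and transferred to PVDF, then blocked 2 h in TBS-T with 5% non-fat milk. Blots were probed for pAKT Ser473, pERK Thr202/Tyr204, pSTAT3 Tyr705, the matching total proteins and β-actin. Detection was by enhanced chemiluminescence.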

[4] = system: COLO‐205; experiment: MTT antiviability assay; format: cell-based; conditions: Homo sapiens, COLO 205, 72 h
[5] = system: SW1990; experiment: MTT antiviability assay; format: cell-based; conditions: Homo sapiens, SW1990, 72 h
[6] = system: PANC‐1; experiment: MTT antiviability assay; format: cell-based; conditions: Homo sapiens, PANC-1, 72 h
[7] = system: Aspc‐1 xenograft; experiment: Subcutaneous xenograft model; format: in vivo, NOD‐SCID mice; conditions: Aspc‐1 model
Summary of the method: (§3)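 Female NOD‑SCID mice bearing s.c. right‑flank tumors (5 × 10⁶–1 × 10⁷ cells injected) were randomized at 100–200 mm³ (6–7 per group). They received test compound in 25% PEG400/5% DMSO/water by oral gavage once daily for 18 days, or vehicle. Tumors were measured by caliper every 3 days, with volume = length × width² × 0.5.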

[8] = system: Src; experiment: Immunohistochemistry of xenograft tumor tissues; format: in vivo, NOD‐SCID mice; conditions: Aspc‐1 and Bxpc‐3 models; LY‐1816 and dasatinib 40 mg/kg/d p.o., gemcitabine 80 mg/kg/wk; IHC
[9] = system: Aspc‐1 cells; experiment: Transwell invasion assay; format: cell-based, human
Summary of the method: (§4)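 Inserts were precoated with polymerized collagen type I. Cells were seeded on the insert bottom in serum‑free medium with serial dilutions of test compound or vehicle, with 10% FBS medium in the lower chamber. After one day, cells were stained with calcein‑AM and optical sections taken at 10‑μm intervals. Invasion was scored as cells moving >20 μm into collagen; n = 3, mean with SD.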

[10] = system: Bxpc‐3; experiment: MTT antiviability assay; format: cell-based; conditions: Homo sapiens, BXPC-3, 72 h
[11] = target: Lck (Homo sapiens, UniProt P06239); experiment: Radiometric kinase IC50 assay; format: biochemical
[12] = system: DU145; conditions: DU145, Prostate carcinoma; ref Zhang et al (2016) 35; cited from earlier work
[13] = system: NCI‐N87; experiment: MTT antiviability assay; format: cell-based; conditions: Homo sapiens, NCI-N87, 72 h
[14] = system: MDA‐MB‐415; conditions: MDA‐MB‐415, Breast cancer; ref Zhang et al (2016) 35; cited from earlier work
[15] = target: 205 other kinases; experiment: Radiometric kinase assay, remaining panel; format: biochemical, human; conditions: 205 other kinases of the panel; did not show activity
[16] = system: PC‐9; conditions: PC‐9, Lung cancer; mean ± SD; ref Zhang et al (2016) 35; cited from earlier work
[17] = system: Bxpc‐3 xenograft; experiment: Subcutaneous xenograft model; format: in vivo, NOD‐SCID mice; conditions: Bxpc‐3 model
Summary of the method: as §3

[18] = system: FOSL1; experiment: Western blot, FOSL1 expression in intact cells; format: cell-based, human; conditions: 12 hours
[19] = target: Yes (Homo sapiens, UniProt P07947); experiment: Radiometric kinase IC50 assay; format: biochemical
[20] = system: FOSL1; experiment: Immunohistochemistry of xenograft tumor tissues; format: in vivo, NOD‐SCID mice; conditions: Aspc‐1 and Bxpc‐3 models; LY‐1816 and dasatinib 40 mg/kg/d p.o., gemcitabine 80 mg/kg/wk; IHC
Summary of the method: as §1

[21] = system: plc/prf/5; conditions: plc/prf/5, Hepatocarcinoma; ref Zhang et al (2016) 35; cited from earlier work
[22] = system: ERK; experiment: Western blot, ERK phosphorylation; format: cell-based, human; conditions: Aspc‐1 and Bxpc‐3 cells, 12 hours
Summary of the method: as §2

[23] = system: Aspc‐1; experiment: MTT antiviability assay; format: cell-based; conditions: Homo sapiens, ASPC1, 72 h
[24] = system: SMMC7721; conditions: SMMC7721, Hepatocarcinoma; ref Zhang et al (2016) 35; cited from earlier work
[25] = system: Bxpc‐3 cells; experiment: Wound healing assay; format: cell-based, human; conditions: 18 hours
[26] = system: HPAF‐II; experiment: MTT antiviability assay; format: cell-based; conditions: Homo sapiens, 72 h
[27] = system: HL‐60; conditions: HL‐60, Acute myeloid leukemia; mean ± SD; ref Zhang et al (2016) 35; cited from earlier work
[28] = system: ZR‐75‐1; conditions: ZR‐75‐1, Breast cancer; ref Zhang et al (2016) 35; cited from earlier work
[29] = system: Bxpc‐3 cells; experiment: Transwell invasion assay; format: cell-based, human
Summary of the method: as §4

[30] = system: HT29; conditions: HT29, Colorectal carcinoma; mean ± SD; ref Zhang et al (2016) 35; cited from earlier work
[31] = system: CFPAC; experiment: MTT antiviability assay; format: cell-based; conditions: Homo sapiens, 72 h
[32] = 40 mg/kg daily, orally, 18 days
[33] = LY‐1816 20 or 40 mg/kg/d p.o., dasatinib 40 mg/kg/d p.o., gemcitabine 80 mg/kg once a week

Lck, sequence (P06239 whole entry): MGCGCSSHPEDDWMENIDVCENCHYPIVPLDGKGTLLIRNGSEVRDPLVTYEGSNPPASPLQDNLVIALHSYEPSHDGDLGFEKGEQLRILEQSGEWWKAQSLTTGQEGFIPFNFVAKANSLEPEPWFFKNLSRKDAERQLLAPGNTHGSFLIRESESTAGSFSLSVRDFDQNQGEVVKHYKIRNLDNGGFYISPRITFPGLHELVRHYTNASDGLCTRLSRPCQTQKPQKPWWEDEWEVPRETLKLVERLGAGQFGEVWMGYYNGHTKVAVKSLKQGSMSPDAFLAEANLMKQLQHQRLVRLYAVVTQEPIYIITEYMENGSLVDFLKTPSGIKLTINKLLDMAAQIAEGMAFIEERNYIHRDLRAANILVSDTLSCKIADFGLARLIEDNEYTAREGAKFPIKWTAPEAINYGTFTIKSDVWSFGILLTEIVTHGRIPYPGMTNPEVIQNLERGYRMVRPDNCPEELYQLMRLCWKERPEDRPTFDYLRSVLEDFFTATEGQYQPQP
Yes, sequence (P07947 whole entry): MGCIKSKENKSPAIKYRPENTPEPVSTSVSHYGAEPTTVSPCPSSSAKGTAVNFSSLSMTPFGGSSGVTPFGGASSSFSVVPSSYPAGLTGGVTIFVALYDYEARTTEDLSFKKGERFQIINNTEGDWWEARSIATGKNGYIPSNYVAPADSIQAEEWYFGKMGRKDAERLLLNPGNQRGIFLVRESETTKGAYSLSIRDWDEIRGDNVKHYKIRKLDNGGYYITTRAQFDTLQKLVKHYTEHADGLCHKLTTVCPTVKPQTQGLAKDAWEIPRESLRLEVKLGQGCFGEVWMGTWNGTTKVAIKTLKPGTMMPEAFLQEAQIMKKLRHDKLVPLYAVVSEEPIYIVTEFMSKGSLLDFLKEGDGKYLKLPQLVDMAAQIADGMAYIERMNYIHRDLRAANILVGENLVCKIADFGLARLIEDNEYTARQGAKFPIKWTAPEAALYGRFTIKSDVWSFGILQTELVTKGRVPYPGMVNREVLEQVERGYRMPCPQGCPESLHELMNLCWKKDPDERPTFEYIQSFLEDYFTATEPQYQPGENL

## Cc1ccc(NC(=O)c2ccc(C)c(C(F)(F)F)c2)cc1C#Cc1nn(C2CCC(O)CC2)c2ncnc(N)c12 (stereo not shown) [LY‐1816, N‐(3‐((4‐amino‐1‐(4‐hydroxycyclohexyl)‐1H‐pyrazolo[3,4‐d]pyrimidin‐3‐yl)ethynyl)‐4‐methylphenyl)‐4‐methyl‐3‐(trifluoromethyl)benzamide]
[1]
  colony growth: significantly inhibited the colony growth
[2]
  phosphorylation of STAT3 in tumor tissues: evidently reduced the phosphorylation of Src and STAT3
[3]
  phosphorylation of AKT: very weak or no impact on the phosphorylation of ERK and AKT
[4]
  IC50: 17 ± 1 nM
[5]
  IC50: 42 ± 53 nM
[6]
  IC50: 123 ± 15 nM
[7]; [32]
  tumor‐inhibition rate: > 90%
[7]; [33]
  antitumor activity: dose‐dependent tumor inhibitory activities
[8]
  phosphorylation of Src in tumor tissues: evidently reduced the phosphorylation of Src and STAT3
[9]
  cell invasion: significantly suppressed the invasion
[10]
  IC50: 58 ± 11 nM
[11]
  IC50: 14 nM
[12]
  IC50: > 10000 nM
[13]
  IC50: 147 ± 44 nM
[14]
  IC50: ~10000 nM
[15]
  IC50: > 10000 nM
[16]
  IC50: 152 ± 41 nM
[17]; [32]
  tumor‐inhibition rate: > 90%
[17]; [33]
  antitumor activity: dose‐dependent tumor inhibitory activities
[18]; 10 PDAC cell lines
  FOSL1 expression: downregulated the FOSL1 expression
[18]; HT29 and HCT116 cells
  FOSL1 expression: relatively weak potency
[19]
  IC50: 1 nM
[20]
  expression of FOSL1 in tumor tissues: evidently reduced
[21]
  IC50: ~10000 nM
[22]
  phosphorylation of ERK: very weak or no impact on the phosphorylation of ERK and AKT
[23]
  IC50: 54 ± 8 nM
[24]
  IC50: > 10000 nM
[25]
  cell migration: dose‐dependently reduced cell migration
[26]
  IC50: 215 ± 31 nM
[27]
  IC50: 31 ± 12 nM
[28]
  IC50: ~10000 nM
[29]
  cell invasion: significantly suppressed the invasion
[30]
  IC50: 231 ± 12 nM
[31]
  IC50: 96 ± 60 nM
